Experimental data from ChEMBL document CHEMBL5230083, “Novel 2, 5-diketopiperazine derivatives as potent selective histone deacetylase 6 inhibitors: Rational design, synthesis and antiproliferative activity” (Eur J Med Chem, 2020).

Experiments:
Histone deacetylase 1 = Histone deacetylase 1 (Homo sapiens, UniProt Q13547); experiment: Inhibition of HDAC1 (unknown origin) using Fluor de lys as substrate by fluorescence based analysis
CCRF-CEM = experiment: Antiproliferative activity against human CCRF-CEM cells assessed as cell growth at 10 uM incubated for 48 hrs by SRB assay relative to control; type: functional; conditions: read-out: Activity
Method in brief: (§1)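 Single-concentration screen at 10 μM run by NCI on its NCI-60 human tumour panel (blood, lung, colon, CNS, melanoma, ovary, kidney, prostate, breast), following the NCI-60 published methodology. Read-out is growth percent relative to untreated cells.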

MOLT-4 = experiment: Antiproliferative activity against human MOLT-4 cells assessed as cell growth at 10 uM incubated for 48 hrs by SRB assay relative to control; type: functional; conditions: read-out: Activity; method in brief: as §1
RPMI-8226 = experiment: Antiproliferative activity against human RPMI-8226 cells assessed as cell growth at 10 uM incubated for 48 hrs by SRB assay relative to control; type: functional; conditions: read-out: Activity; method in brief: as §1
EKVX = experiment: Antiproliferative activity against human EKVX cells assessed as cell growth at 10 uM incubated for 48 hrs by SRB assay relative to control; type: functional; conditions: read-out: Activity; method in brief: as §1
HOP-62 = experiment: Antiproliferative activity against human HOP-62 cells assessed as cell growth at 10 uM incubated for 48 hrs by SRB assay relative to control; type: functional; conditions: read-out: Activity; method in brief: as §1
NCI-H23 = experiment: Antiproliferative activity against human NCI-H23 cells assessed as cell growth at 10 uM incubated for 48 hrs by SRB assay relative to control; type: functional; conditions: read-out: Activity; method in brief: as §1
HCC 2998 = experiment: Antiproliferative activity against human HCC 2998 cells assessed as cell growth at 10 uM incubated for 48 hrs by SRB assay relative to control; type: functional; conditions: read-out: Activity; method in brief: as §1
HT-29 = experiment: Antiproliferative activity against human HT-29 cells assessed as cell growth at 10 uM incubated for 48 hrs by SRB assay relative to control; type: functional; conditions: read-out: Activity; method in brief: as §1
SF-295 = experiment: Antiproliferative activity against human SF-295 cells assessed as cell growth at 10 uM incubated for 48 hrs by SRB assay relative to control; type: functional; conditions: read-out: Activity; method in brief: as §1
SNB-19 = experiment: Antiproliferative activity against human SNB-19 cells assessed as cell growth at 10 uM incubated for 48 hrs by SRB assay relative to control; type: functional; conditions: read-out: Activity
Method in brief: (§2)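 NCI-60 single-dose screen: compounds tested at 10 μM, and growth percent of each cell line calculated. The full method follows the NCI DTP protocol.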

LOX IMVI = experiment: Antiproliferative activity against human LOX IMVI cells assessed as cell growth at 10 uM incubated for 48 hrs by SRB assay relative to control; type: functional; conditions: read-out: Activity; method in brief: as §1
Malme-3M = experiment: Antiproliferative activity against human Malme-3M cells assessed as cell growth at 10 uM incubated for 48 hrs by SRB assay relative to control; type: functional; conditions: read-out: Activity; method in brief: as §1
M14 = experiment: Antiproliferative activity against human M14 cells assessed as cell growth at 10 uM incubated for 48 hrs by SRB assay relative to control; type: functional; conditions: read-out: Activity; method in brief: as §1
MDA-MB-435 = experiment: Antiproliferative activity against human MDA-MB-435 cells assessed as cell growth at 10 uM incubated for 48 hrs by SRB assay relative to control; type: functional; conditions: read-out: Activity; method in brief: as §1
SK-MEL-2 = experiment: Antiproliferative activity against human SK-MEL-2 cells assessed as cell growth at 10 uM incubated for 48 hrs by SRB assay relative to control; type: functional; conditions: read-out: Activity; method in brief: as §1
SK-MEL-5 = experiment: Antiproliferative activity against human SK-MEL-5 cells assessed as cell growth at 10 uM incubated for 48 hrs by SRB assay relative to control; type: functional; conditions: read-out: Activity; method in brief: as §2
UACC-257 = experiment: Antiproliferative activity against human UACC-257 cells assessed as cell growth at 10 uM incubated for 48 hrs by SRB assay relative to control; type: functional; conditions: read-out: Activity; method in brief: as §2
UACC-62 = experiment: Antiproliferative activity against human UACC-62 cells assessed as cell growth at 10 uM incubated for 48 hrs by SRB assay relative to control; type: functional; conditions: read-out: Activity; method in brief: as §2
IGROV-1 = experiment: Antiproliferative activity against human IGROV-1 cells assessed as cell growth at 10 uM incubated for 48 hrs by SRB assay relative to control; type: functional; conditions: read-out: Activity; method in brief: as §1
OVCAR-5 = experiment: Antiproliferative activity against human OVCAR-5 cells assessed as cell growth at 10 uM incubated for 48 hrs by SRB assay relative to control; type: functional; conditions: read-out: Activity; method in brief: as §1
NCI/ADR-RES = experiment: Antiproliferative activity against human NCI/ADR-RES cells assessed as cell growth at 10 uM incubated for 48 hrs by SRB assay relative to control; type: functional; conditions: read-out: Activity; method in brief: as §1
SK-OV-3 = experiment: Antiproliferative activity against human SK-OV-3 cells assessed as cell growth at 10 uM incubated for 48 hrs by SRB assay relative to control; type: functional; conditions: read-out: Activity; method in brief: as §2
TK-10 = experiment: Antiproliferative activity against human TK-10 cells assessed as cell growth at 10 uM incubated for 48 hrs by SRB assay relative to control; type: functional; conditions: read-out: Activity; method in brief: as §2
UO-31 = experiment: Antiproliferative activity against human UO-31 cells assessed as cell growth at 10 uM incubated for 48 hrs by SRB assay relative to control; type: functional; conditions: read-out: Activity; method in brief: as §2
PC-3 = experiment: Antiproliferative activity against human PC-3 cells assessed as cell growth at 10 uM incubated for 48 hrs by SRB assay relative to control; type: functional; conditions: read-out: Activity; method in brief: as §1
DU-145 = experiment: Antiproliferative activity against human DU-145 cells assessed as cell growth at 10 uM incubated for 48 hrs by SRB assay relative to control; type: functional; conditions: read-out: Activity; method in brief: as §1
MCF7 = experiment: Antiproliferative activity against human MCF7 cells assessed as cell growth at 10 uM incubated for 48 hrs by SRB assay relative to control; type: functional; conditions: read-out: Activity; method in brief: as §1
Hs-578T = experiment: Antiproliferative activity against human Hs-578T cells assessed as cell growth at 10 uM incubated for 48 hrs by SRB assay relative to control; type: functional; conditions: read-out: Activity; method in brief: as §1
BT-549 = experiment: Antiproliferative activity against human BT-549 cells assessed as cell growth at 10 uM incubated for 48 hrs by SRB assay relative to control; type: functional; conditions: read-out: Activity; method in brief: as §1
MDA-MB-468 = experiment: Antiproliferative activity against human MDA-MB-468 cells assessed as cell growth at 10 uM incubated for 48 hrs by SRB assay relative to control; type: functional; conditions: read-out: Activity; method in brief: as §1
[1] = Cytotoxicity against human HS5 cells assessed as inhibition of cell growth incubated for 72 hrs by alamar blue assay; type: toxicity, cell-based
Method in brief: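 Cells were grown in IMDM with 20% FBS and penicillin/streptomycin at 37 °C in 5% CO2. Drug-treated cells were incubated 72 h. Alamar blue (1 mM solution) was then added for 5–6 h, and fluorescence read at 530/590 nm.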

Chain of Histone deacetylase 1 (Q13547 whole entry): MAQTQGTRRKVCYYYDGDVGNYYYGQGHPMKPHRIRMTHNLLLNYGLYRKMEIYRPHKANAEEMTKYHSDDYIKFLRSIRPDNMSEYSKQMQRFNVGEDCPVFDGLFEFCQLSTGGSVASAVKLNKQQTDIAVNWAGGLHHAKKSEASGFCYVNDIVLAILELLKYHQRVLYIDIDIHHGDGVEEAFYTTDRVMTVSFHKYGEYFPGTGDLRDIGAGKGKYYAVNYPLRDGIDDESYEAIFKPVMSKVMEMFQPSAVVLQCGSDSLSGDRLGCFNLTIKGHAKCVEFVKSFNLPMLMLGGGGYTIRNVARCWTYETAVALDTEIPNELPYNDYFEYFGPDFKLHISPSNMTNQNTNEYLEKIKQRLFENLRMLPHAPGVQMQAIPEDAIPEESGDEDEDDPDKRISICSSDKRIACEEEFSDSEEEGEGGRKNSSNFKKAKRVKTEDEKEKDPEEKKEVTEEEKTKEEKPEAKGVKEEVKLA

Row | SMILES | IC50 (Histone deacetylase 1) [µM] | growth at 10 µM (CCRF-CEM) [%] | growth at 10 µM (MOLT-4) [%] | growth at 10 µM (RPMI-8226) [%] | growth at 10 µM (EKVX) [%] | growth at 10 µM (HOP-62) [%] | growth at 10 µM (NCI-H23) [%] | growth at 10 µM (HCC 2998) [%] | growth at 10 µM (HT-29) [%] | growth at 10 µM (SF-295) [%] | growth at 10 µM (SNB-19) [%] | growth at 10 µM (LOX IMVI) [%] | growth at 10 µM (Malme-3M) [%] | growth at 10 µM (M14) [%] | growth at 10 µM (MDA-MB-435) [%] | growth at 10 µM (SK-MEL-2) [%] | growth at 10 µM (SK-MEL-5) [%] | growth at 10 µM (UACC-257) [%] | growth at 10 µM (UACC-62) [%] | growth at 10 µM (IGROV-1) [%] | also measured
1 | O=C(NO)c1ccc(CN2CC(=O)N(Cc3ccccc3)[C@H](Cc3ccccc3)C2=O)cc1 | 9.64 | 72 | 76.7 | 58.6 | 88.2 | 87.8 | 86.7 | 85.9 | 87.9 | 100 | 85.4 | 93.2 | 77.1 | 90.4 | 91.3 | 99.4 | 96.7 | 69.3 | 87.5 | 89 | growth at 10 µM (OVCAR-5): 97.8%; growth at 10 µM (NCI/ADR-RES): 94.5%; growth at 10 µM (SK-OV-3): 90.4%; growth at 10 µM (TK-10): 88.1%; growth at 10 µM (UO-31): 69.5%; growth at 10 µM (PC-3): 76.5%; growth at 10 µM (DU-145): 87%; growth at 10 µM (MCF7): 82.9%; growth at 10 µM (Hs-578T): 82%; growth at 10 µM (BT-549): 103%; growth at 10 µM (MDA-MB-468): 79.9%; IC50 at 72 hrs [1]: > 100 µM
2 | O=C1CN(Cc2ccc(C(=O)NO)cc2)C(=O)[C@@H](Cc2c[nH]c3ccccc23)N1 | 8.02 | 103 | 86.8 | 104 | 106 | 102 | 101 | 103 | 104 | 105 | 96.8 | 106 | 94.6 | 94.2 | 102 | 113 | 108 | 96.1 | 95.5 | 101 | growth at 10 µM (OVCAR-5): 107%; growth at 10 µM (NCI/ADR-RES): 104%; growth at 10 µM (SK-OV-3): 96.5%; growth at 10 µM (TK-10): 103%; growth at 10 µM (UO-31): 91.1%; growth at 10 µM (PC-3): 97.5%; growth at 10 µM (DU-145): 107%; growth at 10 µM (MCF7): 96.7%; growth at 10 µM (Hs-578T): 104%; growth at 10 µM (BT-549): 98.2%; growth at 10 µM (MDA-MB-468): 107%; IC50 at 72 hrs [1]: > 100 µM
